In publication PMC9082424 (RSC Advances, 2018):

Tests used:
[1] = molecular target: T1, α-glucosidase (Saccharomyces cerevisiae, UniProt P53341); experiment: α-Glucosidase inhibitory assay in vitro; type: biochemical; details: for α-Glucosidase inhibitory activity (in words): up to the highest tested concentration
[2] = molecular target: T1, α-glucosidase; experiment: Steady-state kinetic analysis of α-glucosidase inhibition; type: biochemical
Procedure, shortened: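 Yeast α-glucosidase (final 0.025 U mL−1, in 75 mM phosphate buffer pH 7.4) premixed with test compound at several concentrations for 10 min at 37 °C. 4-NPGP (50–200 μM) added to start the reaction. 4-Nitrophenol followed at 405 nm every 30 s for 10 min, with initial velocity taken as ΔA per min. Analysed by Lineweaver–Burk plots. Ki came from secondary plots of slopes, and Ki′ from secondary plots of apparent 1/Vmax, against inhibitor concentration. Three independent experiments.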

T1 sequence (P53341 whole entry): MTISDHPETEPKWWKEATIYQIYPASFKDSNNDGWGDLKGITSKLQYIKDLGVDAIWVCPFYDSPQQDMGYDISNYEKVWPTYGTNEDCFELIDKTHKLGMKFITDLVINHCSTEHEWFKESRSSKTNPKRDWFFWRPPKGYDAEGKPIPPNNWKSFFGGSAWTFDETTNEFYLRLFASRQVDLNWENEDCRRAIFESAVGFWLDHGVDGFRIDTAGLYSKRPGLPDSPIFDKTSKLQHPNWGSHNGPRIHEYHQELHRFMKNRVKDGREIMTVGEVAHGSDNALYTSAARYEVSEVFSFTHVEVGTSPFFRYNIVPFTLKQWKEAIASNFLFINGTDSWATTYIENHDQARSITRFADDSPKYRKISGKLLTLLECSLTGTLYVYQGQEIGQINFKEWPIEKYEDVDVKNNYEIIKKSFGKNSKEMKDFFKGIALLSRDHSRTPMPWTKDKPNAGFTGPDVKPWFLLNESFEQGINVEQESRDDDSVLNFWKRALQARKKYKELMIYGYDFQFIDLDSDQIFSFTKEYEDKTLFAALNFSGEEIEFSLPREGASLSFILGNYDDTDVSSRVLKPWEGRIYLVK

| SMILES | IC50 [1] [µM] | α-Glucosidase inhibitory activity (in words) [1] | Ki [2] [µM] | Inhibition mode ([2]; with respect to substrate 4-NPGP (50–200 μM)) |
| --- | --- | --- | --- | --- |
| C[C@H]1COC2=C1C(=O)C(=O)c1c2ccc2c1CCCC2(C)C [CTS, cryptotanshinone] | > 100 | – | – | – |
| O=C(/C=C/c1ccc(O)c2c1[C@H](C(=O)O)[C@@H](c1ccc(O)c(O)c1)O2)O[C@H](Cc1ccc(O)c(O)c1)C(=O)O [LA, lithospermic acid] | > 100 | weak inhibitory effect | – | – |
| CC(C)C1=Cc2ccc3c(c2C(=O)C1=O)CCCC3(C)C [MT, miltirone] | > 100 | – | – | – |
| Cc1coc2c1C(=O)C(=O)c1c-2ccc2c1CCCC2(C)C [TS-IIA, tanshinone IIA] | > 100 | – | – | – |
| O=C(O)/C=C/c1ccc(O)c(O)c1 [CA, caffeic acid] | > 100 | – | – | – |
| Cc1coc2c1C(=O)C(=O)c1c-2ccc2c1CCCC2(C)CO (stereo not shown) [TS-IIB, tanshinone IIB] | > 100 | weak inhibitory activity | – | – |
| O=C(/C=C/c1ccc(O)c(O)c1/C=C/c1ccc(O)c(O)c1)O[C@H](Cc1ccc(O)c(O)c1)C(=O)O [SAA, salvianolic acid A] | 19.3 ± 0.89 | – | 21.2 | competitive inhibition |
| O=C(/C=C/c1ccc(O)c(O)c1)O[C@H](Cc1ccc(O)c(O)c1)C(=O)O [RA, rosmarinic acid] | > 200 | – | – | – |
| C[C@H]1[C@H](C)CC[C@]2(C(=O)O)CC[C@]3(C)C(=CC[C@@H]4[C@@]5(C)CC[C@H](O)C(C)(C)[C@@H]5CC[C@]43C)[C@H]12 [UA, ursolic acid] | – | weak inhibitory activity | – | – |
